Screening results (PubChem BioAssay)
These entries were drawn from the full list.
KCNQ1 inh = inhibitors of human KCNQ1 channel, primary screen, cell-based, thallium flux, high-throughput. actives 1.3% (n = 310,000). CHO-K1 KCNQ1, FluxOR thallium flux fluorescence; hits give high values. AID 2642, 2010. B-score at 10 µM;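 active = compounds whose thallium flux B-score, printed positive for inhibition, exceeds three library SD while starting fluorescence stays within three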;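 note: channel opened by potassium depolarization with thallium stimulus after 20 min compound exposure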
hERG rescue = hERG rescue from dofetilide block, primary screen, cell-based, CHO-hERG, FluxOR thallium flux, dofetilide IC70; actives 0.51% (n = 310,000); Voltage-gated inwardly rectifying potassium channel KCNH2 (Homo sapiens), Q12809; AID 1511, 2009; dofetilide IC70 present; activation (rescue from dofetilide block), less the hit threshold, % at 10 µM;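 active = activation above the mean of controls blocked by dofetilide plus 5 SD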;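 note: thallium influx through hERG after potassium depolarization seen as dye fluorescence rise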
KCNK3 inh = human KCNK3 channel inhibitors, primary screen, CHO cells, FluxOR thallium flux, B-score; Potassium channel subfamily K member 3 (Homo sapiens), O14649; B-score at 10 µM; FluxOR fluorescence; hits give low values; actives 0.84% (n = 340,000);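 active = B-score under library mean minus 4 SD, starting fluorescence ratio at most library mean plus 5 SD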;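 note: more negative B-score means stronger inhibition of thallium flux through KCNK3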
Target sequence (O14649 whole entry, looked up): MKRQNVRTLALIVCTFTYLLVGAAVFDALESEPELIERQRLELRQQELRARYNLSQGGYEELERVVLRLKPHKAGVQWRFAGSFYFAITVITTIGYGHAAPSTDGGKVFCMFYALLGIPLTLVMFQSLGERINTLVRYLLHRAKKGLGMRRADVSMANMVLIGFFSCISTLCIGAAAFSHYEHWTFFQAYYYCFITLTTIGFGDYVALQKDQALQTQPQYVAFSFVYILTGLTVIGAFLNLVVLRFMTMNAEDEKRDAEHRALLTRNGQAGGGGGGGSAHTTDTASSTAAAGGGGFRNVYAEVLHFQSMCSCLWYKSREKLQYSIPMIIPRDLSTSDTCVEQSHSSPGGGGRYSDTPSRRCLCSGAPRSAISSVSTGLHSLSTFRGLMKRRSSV
KCNQ1 pot = potentiators or activators of KCNQ1 channel, primary screen, cell-based, thallium flux, high-throughput; Potassium voltage-gated channel subfamily KQT member 1 (Homo sapiens), P51787; CHO-K1 KCNQ1, thallium flux FluxOR fluorescence; hits give high values; B-score at 10 µM; actives 0.35% (n = 310,000);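 active = fluorescence ratio B-score, a plate-corrected score, at least three library SD, with initial intensity B-score within 5 SD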
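Assay system: CHO-K1 cells stably expressing KCNQ1; Medium: assay buffer with matched DMSO; Also added: K+/Tl+ depolarizing stimulus; Dosing: single dose; Timing: dye 90 min, compound 20 min, room temperature; Measured by: kinetic FluxOR thallium fluorescence, 10-s 1-Hz baseline, 110-s post-stimulus read; Read-out: peak-minus-minimum fluorescence over initial fluorescence, negative-control normalized, B-scored.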
KCC2 mod = KCC2 cotransporter modulators, thallium flux, primary screen, cell-based, HEK293 KCC2, FluoZin-2 fluorescence, MLSMR. Solute carrier family 12 member 5 (Homo sapiens), Q9H2X9. AID 1456, 2008. B-score of Tl+ flux slope (higher = more flux/activation; lower = inhibition) at 10 µM. actives 2.2% (n = 190,000). KCC2 cells, thallium flux FluoZin-2 fluorescence;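 active = thallium flux slope and its plate-corrected score both differing from the plate sample mean at a set confidence after two filtering rounds, in either direction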;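 note: slope of fluorescence scaled to starting intensity during 10 to 20 s after thallium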
KCNK9 block = KCNK9 potassium channel inhibitors, primary screen, HEK293 cells, thallium flux. FluxOR thallium flux fluorescence; hits give low values. B-score at 10 µM. actives 1.2% (n = 310,000). AID 488922, 2010;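 active = ratio B-score over 3 SD below the library mean, with starting fluorescence within 5 SD of its mean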;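 note: negative B-score means less thallium flux so channel inhibition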
KCNK9 inh conf = KCNK9 potassium channel inhibitors, confirmation, HEK293 cells, thallium flux, duplicate; actives 43% (n = 4,900); AID 492992, 2010; shares compounds with KCNK9 block; FluxOR thallium flux fluorescence; inhibition, % at 10 µM;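 active = thallium signal inhibited by more than 5 SD of the compound-free buffer control wells, on both duplicate plates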;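 note: 0% = assay buffer control wells without compound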
Kir21 sel = mouse Kir2.1 channel inhibition, confirmation, selectivity assay for KCNK9 modulator project, cell-based, HEK293, thallium flux; AID 492993, 2010; shares compounds with KCNK9 block; Kir2.1 cells, FluxOR thallium flux fluorescence; inhibition, % at 10 µM; actives 4% (n = 4,900);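 active = thallium signal drop more than 5 SD beyond the mean of the no-compound control wells, seen in both duplicate plates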;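 note: signal is fluorescence rise after thallium addition divided by baseline fluorescence; plate controls were assay buffer only for no effect and full block by chlorpromazine control for full effect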
HEK293 Tl ctr = thallium flux in non-induced HEK293 cells, confirmation, counter-screen for KCNK9 inhibitor project, cell-based, second counter screen, non-induced KCNK9-HEK293; shares compounds with KCNK9 block; FluxOR thallium flux; inhibition, % at 10 µM; actives 40% (n = 4,900); AID 492997, 2010;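 active = thallium signal drop beyond 5 SD of the untreated control mean, on both duplicate plates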;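 note: plate controls were buffer only IC0 wells for no effect and SID17386958 at its maximal inhibitory level for full effect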
* = called active by the depositor; i = inactive; . = not tested or not shown.

SMILES | KCNQ1 inh | hERG rescue | KCNK3 inh | KCNQ1 pot | KCC2 mod | KCNK9 block | KCNK9 inh conf | Kir21 sel | HEK293 Tl ctr
CCn1c(SCC(=O)Nc2ccccc2N2CCCCC2)nc2c1c(=O)n(C)c(=O)n2C | i | -17 | i | i | -0.2 | i | . | . | .
COc1cccc(C(=O)N2CCN(Cc3ccc4c(c3)OCO4)CC2)c1OC | i | -6 | i | i | -0.45 | i | . | . | .
Cc1ccc(CN2CCc3c(OCc4ccc(F)cc4)cccc3C2=O)cc1 | i | -11 | i | i | -1.5 | -13* | 71%* | i | 42%*
COc1cccc(CN(C)Cc2nc(Cc3ccccc3Cl)no2)c1 | i | -6 | i | i | -0.52 | i | i | i | i
CC(NC(=O)c1cc(Br)ccc1Cl)c1ccccc1 (stereo not drawn) | i | -11 | i | i | -0.65 | i | . | . | .
O=C(NC1CCCC1)C(=O)N(Cc1cccnc1)C(C(=O)NC1CCCC1)c1ccco1 (stereo not drawn) | i | 1 | i | i | 0.12 | i | . | . | .
N#Cc1c(NC(=O)c2ccc(Cn3cc(Br)cn3)o2)sc2c1CCCCC2 | i | -8 | i | i | -0.68 | i | . | . | .
COc1ccc(NC(=O)C(=O)NCCN2CCN(C(=O)C(c3ccccc3)c3ccccc3)CC2)cc1 | i | -10 | i | i | -0.039 | i | . | . | .
O=C(COCc1cc(-c2ccc3c(c2)OCO3)on1)Nc1cccnc1Cl | i | -8 | i | i | . | i | . | . | .
CC(=O)Nc1cc(C(F)(F)F)ccc1Oc1cccc(Br)c1 | i | -10 | i | i | -0.32 | i | . | . | .
O=C(CN1CCN(c2ccccc2)CC1)Nc1ccc2c(c1)CCC2 | i | -10 | i | i | -0.059 | i | i | i | i
Cc1ccc(S(=O)(=O)Nc2cccc(CP(=O)(c3ccccc3)c3ccccc3)c2)cc1 | i | -11 | i | i | . | i | . | . | .
O=S(=O)(Nc1ccc(Cl)c(C(F)(F)F)c1)c1cnc[nH]1 | i | -8 | i | i | 0.21 | i | . | . | .
CC(=O)Nc1ccc(Nc2cc(C)c3ccccc3n2)cc1 | i | -4 | i | i | . | i | . | . | .
CN(C)c1ccc(C2C3C(=O)NC(=O)C3ON2c2ccc(Cl)cc2)cc1 (stereo not drawn) | i | -9 | i | i | . | i | . | . | .
O=C(COC(=O)c1ccco1)NC(c1ccccc1)c1ccccc1 | i | -15 | i | i | 0.086 | i | . | . | .
Cc1ccc(C(C(=O)NCc2ccccc2)N(Cc2cccs2)C(=O)c2ccc3c(c2)OCCO3)cc1 (stereo not drawn) | i | -10 | i | i | -0.67 | i | . | . | .
COc1cccc(CN2CC(C(=O)N(C)Cc3[nH]c4ccccc4c3C)CCC2=O)c1 (stereo not drawn) | i | -10 | i | i | . | i | . | . | .
COc1cc(/C=C2\SC(=S)N(NS(=O)(=O)c3ccccc3)C2=O)cc(OC)c1OC | i | -17 | i | i | 0.36 | i | . | . | .
BrC(=C\c1ccccc1)/C=N/Nc1nc2ccccc2[nH]1 | i | -3 | i | i | 0.62 | i | . | . | .
Cc1ccccc1CSCCNC(=O)CCSc1ccccc1 | i | -20 | i | i | -3.2 | i | i | i | i
Cn1c(Cn2c3ccccc3c3ccccc32)n[nH]c1=S | i | -10 | i | i | . | i | . | . | .
